Test results taken from ChEMBL document CHEMBL1147403, “MexAB-OprM specific efflux pump inhibitors in Pseudomonas aeruginosa. Part 3: Optimization of potency in the pyridopyrimidine series through the application of a pharmacophore model” (2004).

What was measured:
Type in all cases: functional
Pseudomonas aeruginosa [1] = experiment: Minimum inhibitory concentration against Pseudomonas aeruginosa in presence of aztreonam substrate and with 0.125% human serum albumin, (100% growth inhibition)
Outline: (§1)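 Potentiation of aztreonam, a MexAB-OprM substrate, against P. aeruginosa PAM1723 (MexAB-OprM overexpressed; MexCD-OprJ and MexEF-OprN genetically disrupted). Run without HSA and with 0.125% human serum albumin. Value is the inhibitor concentration (µg/mL) giving 8-fold potentiation (MPC8).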

Pseudomonas aeruginosa [2] = experiment: Minimum inhibitory concentration against Pseudomonas aeruginosa in presence of aztreonam substrate and with out human serum albumin, (100% growth inhibition); outline: as §1
Pseudomonas aeruginosa [3] = experiment: Intrinsic antibacterial activity against Pseudomonas aeruginosa
Outline: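 Tested alone for antibacterial activity against P. aeruginosa PAM1723, a strain that overexpresses the MexAB-OprM pump and has MexCD-OprJ and MexEF-OprN genetically disrupted; MIC in µg/mL.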

Pseudomonas aeruginosa [4] = experiment: Minimum inhibitory concentration Pseudomonas aeruginosa in presence of LVFX substrate, (100% growth inhibition)
Outline: (§2)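 Potentiation of levofloxacin (LVFX), a MexAB-OprM substrate, against P. aeruginosa PAM1723 (MexAB-OprM overexpressed; MexCD-OprJ and MexEF-OprN genetically disrupted). Value is the inhibitor concentration (µg/mL) giving 4-fold (MPC4) or 8-fold (MPC8) potentiation.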

Rattus norvegicus = species: Rattus norvegicus; experiment: Serum protein binding of compound was evaluated using rat serum
Pseudomonas aeruginosa [5] = experiment: Minimum inhibitory concentration against Pseudomonas aeruginosa in presence of LVFX substrate, (100% growth inhibition); outline: as §2
Pseudomonas aeruginosa [6] = experiment: Minimum concentration of inhibitor required to reduce (potentiate) the activity of antibacterial drug aztreonam by 8-fold in absence of human serum using Pseudomonas aeruginosa, value reported is for 100% growth inhibition; outline: as §1

Question: How did the MPC8 (Pseudomonas aeruginosa [1]) turn out when `CC(C)c1csc(CCc2ccn3c(=O)c(/C=C/C(=O)O)c(N4CC[C@@H](N(C)C)C4)nc3c2)n1` was run?
Answer: 64 µg/mL

Question: What about the MPC8 (Pseudomonas aeruginosa [2]) of the same compound?
Answer: 128 µg/mL

Question: What about the MIC (Pseudomonas aeruginosa [3]) of the same compound?
Answer: > 320 µg/mL

Question: And the MPC4 (Pseudomonas aeruginosa [4])?
Answer: 8 µg/mL

Question: And the Binding (Rattus norvegicus)?
Answer: 69.3%

Question: What about the MPC8 (Pseudomonas aeruginosa [5]) of the same compound?
Answer: 128 µg/mL

Question: With `CCC(CC)Nc1nc2cc(CCc3nc(C(C)C)cs3)ccn2c(=O)c1/C=C/C(=O)O` as the compound, how does the MPC8 (Pseudomonas aeruginosa [1]) read?
Answer: 128 µg/mL

Question: What about the MPC8 (Pseudomonas aeruginosa [2]) of the same compound?
Answer: 128 µg/mL

Question: And the MIC (Pseudomonas aeruginosa [3])?
Answer: > 320 µg/mL

Question: What about the MPC4 (Pseudomonas aeruginosa [4]) of the same compound?
Answer: 32 µg/mL

Question: What about the MPC8 (Pseudomonas aeruginosa [5]) of the same compound?
Answer: >128 µg/mL

Question: Which MPC8 (Pseudomonas aeruginosa [1]) does the source give for `CC(C)c1csc(CCc2ccn3c(=O)c(/C=C/C(=O)O)c(N4CCC(N(C)C)CC4)nc3c2)n1` here?
Answer: 128 µg/mL

Question: And the MPC8 (Pseudomonas aeruginosa [2])?
Answer: 128 µg/mL

Question: And the MIC (Pseudomonas aeruginosa [3])?
Answer: > 320 µg/mL

Question: And the MPC4 (Pseudomonas aeruginosa [4])?
Answer: 32 µg/mL

Question: What about the MPC8 (Pseudomonas aeruginosa [5]) of the same compound?
Answer: >128 µg/mL

Question: How did the MPC8 (Pseudomonas aeruginosa [1]) turn out when `CC(C)c1csc(CCc2ccn3c(=O)c(/C=C/C(=O)O)c(NCC4CCCCC4)nc3c2)n1` was run?
Answer: >64 µg/mL

Question: And the MPC8 (Pseudomonas aeruginosa [2])?
Answer: >64 µg/mL

Question: What about the MIC (Pseudomonas aeruginosa [3]) of the same compound?
Answer: > 320 µg/mL

Question: And the MPC4 (Pseudomonas aeruginosa [4])?
Answer: 8 µg/mL

Question: And the MPC8 (Pseudomonas aeruginosa [5])?
Answer: >64 µg/mL

Question: Which results are given for `CC(C)c1csc(CCc2ccn3c(=O)c(/C=C/C(=O)O)c(N[C@H]4CC[C@H](O)CC4)nc3c2)n1`?
Answer: MPC8 (Pseudomonas aeruginosa [1]): >64 µg/mL; MPC8 (Pseudomonas aeruginosa [2]): >64 µg/mL; MIC (Pseudomonas aeruginosa [3]): > 320 µg/mL; MPC4 (Pseudomonas aeruginosa [4]): 16 µg/mL; MPC8 (Pseudomonas aeruginosa [5]): >64 µg/mL

Question: Which MPC8 (Pseudomonas aeruginosa [1]) does the source give for `CC(C)c1csc(CCc2ccn3c(=O)c(/C=C/C(=O)O)c(N4CCOCC4)nc3c2)n1` here?
Answer: 32 µg/mL

Question: And the MPC8 (Pseudomonas aeruginosa [2])?
Answer: 16 µg/mL

Question: What about the MIC (Pseudomonas aeruginosa [3]) of the same compound?
Answer: > 320 µg/mL

Question: And the MPC4 (Pseudomonas aeruginosa [4])?
Answer: 2 µg/mL

Question: What about the Binding (Rattus norvegicus) of the same compound?
Answer: 92%

Question: And the MPC8 (Pseudomonas aeruginosa [5])?
Answer: 16 µg/mL

Question: What does the source list for `CC(C)c1csc(CCc2ccn3c(=O)c(/C=C/C(=O)O)c(NCc4ccccn4)nc3c2)n1`?
Answer: MPC8 (Pseudomonas aeruginosa [1]): 32 µg/mL; MPC8 (Pseudomonas aeruginosa [2]): 32 µg/mL; MIC (Pseudomonas aeruginosa [3]): > 320 µg/mL; MPC4 (Pseudomonas aeruginosa [4]): 16 µg/mL; MPC8 (Pseudomonas aeruginosa [5]): 128 µg/mL

Question: What does the source list for `CC(C)c1csc(CCc2ccn3c(=O)c(/C=C/C(=O)O)c(N4CCCC(CO)C4)nc3c2)n1` (stereo not drawn)?
Answer: MPC8 (Pseudomonas aeruginosa [1]): 16 µg/mL; MPC8 (Pseudomonas aeruginosa [2]): 16 µg/mL; MIC (Pseudomonas aeruginosa [3]): > 320 µg/mL; MPC4 (Pseudomonas aeruginosa [4]): 2 µg/mL; Binding (Rattus norvegicus): 91.5%; MPC8 (Pseudomonas aeruginosa [5]): 16 µg/mL

Question: Which MPC8 (Pseudomonas aeruginosa [1]) does the source give for `CC(C)c1csc(CCc2ccn3c(=O)c(/C=C/C(=O)O)c(N4CCCCC4)nc3c2)n1` here?
Answer: 8 µg/mL

Question: And the MPC8 (Pseudomonas aeruginosa [2])?
Answer: 4 µg/mL

Question: And the MIC (Pseudomonas aeruginosa [3])?
Answer: > 320 µg/mL

Question: What about the MPC4 (Pseudomonas aeruginosa [4]) of the same compound?
Answer: 0.5 µg/mL

Question: And the MPC8 (Pseudomonas aeruginosa [5])?
Answer: 4 µg/mL

Question: With `CC(C)c1csc(CCc2ccn3c(=O)c(/C=C/C(=O)O)c(N4CCCCC4CO)nc3c2)n1` (stereo not drawn) as the compound, how does the MPC8 (Pseudomonas aeruginosa [1]) read?
Answer: 64 µg/mL

Question: What about the MPC8 (Pseudomonas aeruginosa [2]) of the same compound?
Answer: 64 µg/mL

Question: And the MIC (Pseudomonas aeruginosa [3])?
Answer: > 320 µg/mL

Question: What about the MPC4 (Pseudomonas aeruginosa [4]) of the same compound?
Answer: 8 µg/mL

Question: And the MPC8 (Pseudomonas aeruginosa [5])?
Answer: 64 µg/mL

Question: For `CC(C)c1csc(CCc2ccn3c(=O)c(/C=C/C(=O)O)c(N4CCC(CO)CC4)nc3c2)n1`, which MPC8 (Pseudomonas aeruginosa [1]) is on record?
Answer: 16 µg/mL

Question: And the MPC8 (Pseudomonas aeruginosa [2])?
Answer: 16 µg/mL

Question: And the MIC (Pseudomonas aeruginosa [3])?
Answer: > 320 µg/mL

Question: What about the MPC4 (Pseudomonas aeruginosa [4]) of the same compound?
Answer: 1 µg/mL

Question: And the MPC8 (Pseudomonas aeruginosa [5])?
Answer: 8 µg/mL

Question: What does the source list for `CCCC(CC)Nc1nc2cc(CCc3nc(C(C)C)cs3)ccn2c(=O)c1/C=C/C(=O)O` (stereo not drawn)?
Answer: MPC8 (Pseudomonas aeruginosa [1]): 32 µg/mL; MPC8 (Pseudomonas aeruginosa [2]): 32 µg/mL; MIC (Pseudomonas aeruginosa [3]): > 320 µg/mL; MPC4 (Pseudomonas aeruginosa [4]): 2 µg/mL; MPC8 (Pseudomonas aeruginosa [5]): 16 µg/mL

Question: Which MPC8 (Pseudomonas aeruginosa [1]) does the source give for `CC(C)c1csc(CCc2ccn3c(=O)c(C#CC(=O)O)c(N4CCOCC4)nc3c2)n1` here?
Answer: 16 µg/mL

Question: What about the MPC8 (Pseudomonas aeruginosa [2]) of the same compound?
Answer: 8 µg/mL

Question: What about the MIC (Pseudomonas aeruginosa [3]) of the same compound?
Answer: > 320 µg/mL

Question: And the MPC4 (Pseudomonas aeruginosa [4])?
Answer: 2 µg/mL

Question: What about the MPC8 (Pseudomonas aeruginosa [5]) of the same compound?
Answer: 16 µg/mL

Question: `CCCNc1nc2cc(CCc3nc(C(C)C)cs3)ccn2c(=O)c1/C=C/C(=O)O` was tested. Which MPC8 (Pseudomonas aeruginosa [1]) did it give?
Answer: 32 µg/mL

Question: And the MPC8 (Pseudomonas aeruginosa [2])?
Answer: >32 µg/mL

Question: What about the MIC (Pseudomonas aeruginosa [3]) of the same compound?
Answer: > 320 µg/mL

Question: And the MPC4 (Pseudomonas aeruginosa [4])?
Answer: 8 µg/mL

Question: And the MPC8 (Pseudomonas aeruginosa [5])?
Answer: >32 µg/mL

Question: For `CC(C)c1csc(CCc2ccn3c(=O)c(/C=C/C(=O)O)c(NCCc4ccc(F)cc4)nc3c2)n1`, which MPC8 (Pseudomonas aeruginosa [1]) is on record?
Answer: >32 µg/mL

Question: And the MIC (Pseudomonas aeruginosa [3])?
Answer: > 320 µg/mL

Question: What about the MPC4 (Pseudomonas aeruginosa [4]) of the same compound?
Answer: 8 µg/mL

Question: And the MPC8 (Pseudomonas aeruginosa [6])?
Answer: >32 µg/mL

Question: And the MPC8 (Pseudomonas aeruginosa [5])?
Answer: >32 µg/mL
